Experimental data published in ChEMBL document CHEMBL3612019, “Revisiting 1,3,4-Oxadiazol-2-ones: Utilization in the Development of ABHD6 Inhibitors” (Bioorg Med Chem, 2015).
The source made the active and inactive calls. The rule behind the calls is not given here.

What was measured:
[1] = target: T1, Monoacylglycerol lipase ABHD6 (Homo sapiens) (UniProt Q9BV23); test: Reversible inhibition of human ABHD6 expressed in HEK293 cells at 1 uM pre-incubated for 10 mins before 2-AG substrate addition followed by rapid 40 fold compound dilution measured after 10 to 90 mins by HPLC method; assay type: cell-based
T1 sequence (whole entry): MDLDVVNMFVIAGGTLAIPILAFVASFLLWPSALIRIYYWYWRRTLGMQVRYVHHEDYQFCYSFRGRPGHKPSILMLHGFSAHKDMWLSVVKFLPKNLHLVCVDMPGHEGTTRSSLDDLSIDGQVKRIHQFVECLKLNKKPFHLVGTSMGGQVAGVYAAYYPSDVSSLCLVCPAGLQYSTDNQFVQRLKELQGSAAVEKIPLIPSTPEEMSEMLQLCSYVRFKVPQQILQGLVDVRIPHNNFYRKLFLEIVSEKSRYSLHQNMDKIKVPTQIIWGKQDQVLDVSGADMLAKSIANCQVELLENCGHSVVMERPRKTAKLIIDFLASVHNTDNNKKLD

[2] = target: T2, Fatty-acid amide hydrolase 1 (Homo sapiens) (UniProt O00519); test: Inhibition of human FAAH expressed in COS7 cell membranes at 10 uM pre-incubated for 10 mins before [3H]-AEA substrate addition by liquid scintillation counting; conditions: COS-7
T2 sequence (whole entry): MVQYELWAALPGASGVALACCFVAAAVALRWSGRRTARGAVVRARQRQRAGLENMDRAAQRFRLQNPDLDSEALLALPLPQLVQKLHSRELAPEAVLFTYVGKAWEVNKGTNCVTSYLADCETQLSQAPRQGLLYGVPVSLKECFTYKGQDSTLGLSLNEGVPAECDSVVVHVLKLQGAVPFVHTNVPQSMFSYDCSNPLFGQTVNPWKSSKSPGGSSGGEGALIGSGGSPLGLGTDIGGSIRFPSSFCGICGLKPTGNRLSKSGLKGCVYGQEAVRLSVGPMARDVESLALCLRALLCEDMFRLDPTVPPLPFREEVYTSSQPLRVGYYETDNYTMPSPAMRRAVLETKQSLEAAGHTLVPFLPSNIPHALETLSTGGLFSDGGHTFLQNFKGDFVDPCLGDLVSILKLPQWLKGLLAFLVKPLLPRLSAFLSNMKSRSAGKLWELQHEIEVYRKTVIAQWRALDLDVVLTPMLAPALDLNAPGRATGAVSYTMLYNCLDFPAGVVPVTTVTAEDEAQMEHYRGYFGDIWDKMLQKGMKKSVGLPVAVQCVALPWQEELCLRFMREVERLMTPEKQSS

[3] = target: T3, Monoglyceride lipase (Homo sapiens) (UniProt Q99685); test: Inhibition of human MAGL expressed in HEK293 cells at 10 uM pre-incubated for 10 mins before 2-AG substrate addition by HPLC method; assay type: cell-based
T3 sequence (whole entry): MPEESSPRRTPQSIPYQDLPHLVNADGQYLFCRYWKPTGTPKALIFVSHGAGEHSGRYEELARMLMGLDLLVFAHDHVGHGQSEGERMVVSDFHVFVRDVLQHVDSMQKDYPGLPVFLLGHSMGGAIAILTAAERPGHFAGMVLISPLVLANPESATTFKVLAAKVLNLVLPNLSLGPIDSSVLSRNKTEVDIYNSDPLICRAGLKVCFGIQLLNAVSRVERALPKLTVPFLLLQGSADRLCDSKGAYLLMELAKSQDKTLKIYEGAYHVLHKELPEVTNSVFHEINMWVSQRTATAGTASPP
Outline: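 Lysates of hMAGL-overexpressing HEK293 cells in 50 mM Tris–HCl pH 7.4 with 1 mM EDTA. After a 10 min preincubation with inhibitor or DMSO, 2-AG was added (final 50 µM) and incubated 10 min at 37 °C. The reaction was stopped and samples centrifuged. Arachidonic acid formation and 2-AG depletion were measured by HPLC. Replicates as for the FAAH assay.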

[4] = target: T4, Lysophosphatidylserine lipase ABHD12 (Homo sapiens) (UniProt Q8N2K0); test: Inhibition of human ABHD12 expressed in HEK293 cells assessed as remaining enzyme activity at 1 uM pre-incubated for 10 mins before 2-AG substrate addition by HPLC method; assay type: cell-based
T4 sequence (whole entry): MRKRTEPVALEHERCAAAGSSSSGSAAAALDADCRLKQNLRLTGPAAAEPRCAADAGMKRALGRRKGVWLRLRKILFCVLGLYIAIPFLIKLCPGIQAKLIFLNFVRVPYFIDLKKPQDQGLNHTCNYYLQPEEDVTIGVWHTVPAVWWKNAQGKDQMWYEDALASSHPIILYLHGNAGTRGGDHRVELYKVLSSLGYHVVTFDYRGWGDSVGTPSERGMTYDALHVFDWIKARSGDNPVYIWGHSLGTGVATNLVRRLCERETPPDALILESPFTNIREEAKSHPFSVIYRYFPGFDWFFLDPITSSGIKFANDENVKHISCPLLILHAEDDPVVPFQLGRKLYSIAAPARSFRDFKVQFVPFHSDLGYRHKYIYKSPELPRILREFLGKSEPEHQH

[5] = target: T1, Monoacylglycerol lipase ABHD6 (Homo sapiens); test: Inhibition of human ABHD6 expressed in HEK293 cells assessed as remaining enzyme activity by measuring reduction in glycerol production from 1-AG hydrolysis at 1 uM pre-incubated for 30 mins before 1-AG substrate addition and measured 90 mins post substrate addition by fluorescence method; values are per cent of control

For `CCCCCCCCCCC[C@@H](C[C@@H]1OC(=O)[C@H]1CCCCCC)OC(=O)[C@H](CC(C)C)NC=O`, the inhibition [1] was “Active”.
For `CCOc1nn(Cc2cccc([N+](=O)[O-])c2)c(=O)o1`, the inhibition [2] was “inactive”, the inhibition [3] was 30% and the inhibition [4] was “inactive”. For the same compound, the residual activity [5] was 63%.
